Measurements: ChEMBL document CHEMBL4680238, “Novel octapeptide-DTX prodrugs targeting MMP-7 as effective agents for the treatment of colorectal cancer with lower systemic toxicity” (Eur J Med Chem, 2020)
Residues, ends and D or L forms follow the SMILES beside them. *: point of attachment. X1 = CC(=O)O[C@@]12CO[C@@H]1C[C@H](O)[C@@]1(C)C(=O)[C@H](O)C3=C(C)[C@@H](OC(=O)[C@H](OC(=O)OCc4ccc(N*)cc4)[C@@H](NC(=O)OC(C)(C)C)c4ccccc4)C[C@@](O)([C@@H](OC(=O)c4ccccc4)[C@H]21)C3(C)C

How the values were obtained:
[1] = Toxicity in BALB/c nude mouse xenografted with human HCT-116 cells assessed as reduction in body weight at 11.7 mg/kg, ip administered once for every 7 days for 14 days relative to control; format: organism-based; set-up: scale not given: the % may be the effect or the level left; details: in vivo, 336 h, time 14 day
In short: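 HCT116 s.c. xenografts in male BALB/c nude mice, n = 6 per group. Dosing was ip once every 7 days for 2 weeks in DMSO/castor oil/ethanol/saline; vehicle controls got solvent. Body weight recorded every other day or every three days. Weight loss taken at day 14. Mean ± SD.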

SW-620 = experiment: Cytotoxicity against human SW-620 cells assessed as reduction in cell viability after 72 hrs by MTT assay; format: functional, cell-based; details: SW-620, 72 h
In short: (§1)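 Cells seeded at 5000/well and precultured 1 day. HCT116 grown in McCoy's 5A + 10% FBS; SW620 and HEK293 in DMEM + 10% FBS; CCD18Co in DMEM + 15% FBS. Compounds from 0.1 M DMSO stocks were tested at 10^-10 to 10^-4 mol/L in sixplicate: HCT116 and HEK293 for 48 h, SW620 and CCD18Co for 72 h, at 37 °C, 5% CO2. MTT (5 mg/mL) added for 4 h, then A570 read; IC50 estimated.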

HCT-116 [2] = experiment: Cytotoxicity against human HCT-116 cells assessed as reduction in cell viability after 48 hrs by MTT assay; format: functional, cell-based; details: HCT-116, 48 h; in short: as §1
CCD-18Co = experiment: Cytotoxicity against human CCD-18Co cells assessed as reduction in cell viability after 72 hrs by MTT assay; format: cell-based; in short: as §1
[3] = Half life of compound in PBS buffer at pH 7.4 at 50 ug/ml up to 72 hrs by RP-HPLC analysis; format: physicochemical; details: dose 50 µg/ml
[4] = Half life in Sprague-Dawley rat plasma t 50 ug/ml up to 72 hrs by RP-HPLC analysis; format: ADME, cell-free; details: dose 50 µg/ml
HCT-116 [5] = experiment: Antitumour activity against human HCT-116 cells xenografted in BALB/c nude mouse assessed as tumour growth inhibition at 23.4 mg/kg, ip administered once for every 7 days for 14 days relative to control; format: functional; details: HCT-116, ip, 336 h, time 14 day, read-out: TGI
In short: (§2)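 Male BALB/c nude mice received s.c. HCT116 cells (2 × 10^6 in 0.2 mL PBS). Once tumours reached 100-200 mm3, mice were randomized into groups of six. Dosing was ip, 0.1 mL/10 g, once every 7 days, in DMSO 0.5%/castor oil 5%/ethanol 5%/saline 89.5%; vehicle controls got solvent. Caliper volume V = L×W²×0.52 read every 2-3 days. Tumours excised and weighed on day 14.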

HCT-116 [6] = experiment: Antitumour activity against human HCT-116 cells xenografted in BALB/c nude mouse assessed as tumour growth inhibition at 5.85 mg/kg, ip administered once for every 7 days for 14 days relative to control; format: functional; details: HCT-116, ip, 336 h, time 14 day, read-out: TGI; in short: as §2
[7] = Toxicity in BALB/c nude mouse xenografted with human HCT-116 cells assessed as necrosis in liver at 11.73 mg/kg, ip administered once for every 7 days for 14 days by H and E staining based assay; format: organism-based; details: in vivo, 336 h, time 14 day
In short: (§3)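 At the end of the 14-day ip xenograft study (HCT116, BALB/c nude), heart and liver were collected from vehicle and molar-equivalent dose groups. Tissues fixed in 10% formalin in PBS and stained with H&E. Liver examined at 400×, heart at 100×.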

[8] = Toxicity in BALB/c nude mouse xenografted with human HCT-116 cells assessed as disordered myocardial fiber in heart at 11.73 mg/kg, ip administered once for every 7 days for 14 days by H and E staining based assay; format: organism-based; details: in vivo, 336 h, time 14 day; in short: as §3
[9] = Toxicity in BALB/c nude mouse xenografted with human HCT-116 cells assessed as inflammatory cell invasion in heart at 11.73 mg/kg, ip administered once for every 7 days for 14 days by H and E staining based assay; format: organism-based; details: in vivo, 336 h, time 14 day; in short: as §3
[10] = Toxicity in ip dosed Kunming mouse measured for 14 days; format: organism-based; details: in vivo, time 14 day
In short: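 Healthy Kunming mice of both sexes, 20 ± 2 g, randomised into 5 groups of 10 matched for weight and size. Compound given once intraperitoneally at 400, 300, 250 or 150 mg/kg in formulation solvent (0.5% DMSO, 5% castor oil, 5% ethanol, 89.5% saline), 0.1 mL per 10 g; vehicle controls received solvent. Deaths recorded daily for 14 days; LD50 by Bliss method.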

[11] = Apparent volume of distribution in Sprague-Dawley rat at 5 mg/kg, iv measured up to 72 hrs by LC-MS/MS analysis; format: ADME, organism-based; details: in vivo, read-out: Vz
In short: (§4)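 Male SD rats (180-200 g), fasted 12 h with free water, n = 3 per group. Single tail-vein dose of 5 mg/kg in 0.5% DMSO/5% castor oil/5% ethanol/89.5% saline. Retro-orbital blood drawn 0.083-72 h with heparin. Plasma protein-precipitated with methanol containing paclitaxel internal standard, then analysed by LC-MS/MS. Parameters from non-compartmental analysis, mean ± SD. For the DTX group, parameters were calculated after converting dose to the molar equivalent of the prodrug.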

[12] = MRT (0 to infinity) in Sprague-Dawley rat assessed as docetaxel level at 5 mg/kg, iv measured up to 72 hrs by LC-MS/MS analysis; format: ADME, organism-based; details: in vivo; in short: as §4
[13] = Apparent volume of distribution in Sprague-Dawley rat assessed as docetaxel level at 5 mg/kg, iv measured up to 72 hrs by LC-MS/MS analysis; format: ADME, organism-based; details: in vivo; in short: as §4
[14] = Apparent clearance in Sprague-Dawley rat assessed as docetaxel level at 5 mg/kg, iv measured up to 72 hrs by LC-MS/MS analysis; format: ADME, organism-based; details: in vivo; in short: as §4
[15] = Drug uptake in BALB/c nude mouse xenografted with human HCT-116 cells assessed as drug level in heart at 5 mg/kg, iv measured up to 24 hrs by LC-MS/MS analysis; format: ADME, organism-based; details: in vivo
In short: (§5)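 Male BALB/c nude mice bearing s.c. HCT116 tumours (200-300 mm3), 20 per group. Single tail-vein dose of 5 mg/kg. Five mice per group killed at 0.5, 4, 8 and 24 h and heart-perfused with PBS. Tissues homogenized in saline (4 µL/mg) and precipitated with methanol containing paclitaxel internal standard. Prodrug, released DTX and free DTX measured by LC-MS/MS.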

[16] = Drug uptake in BALB/c nude mouse xenografted with human HCT-116 cells assessed as drug level in liver at 5 mg/kg, iv measured up to 24 hrs by LC-MS/MS analysis; format: ADME, organism-based; details: in vivo; in short: as §5
[17] = Drug uptake in BALB/c nude mouse xenografted with human HCT-116 cells assessed as drug level in spleen at 5 mg/kg, iv measured up to 24 hrs by LC-MS/MS analysis; format: ADME, organism-based; details: in vivo; in short: as §5
[18] = Drug uptake in BALB/c nude mouse xenografted with human HCT-116 cells assessed as drug level in lung at 5 mg/kg, iv measured up to 24 hrs by LC-MS/MS analysis; format: ADME, organism-based; details: in vivo; in short: as §5
[19] = Drug uptake in BALB/c nude mouse xenografted with human HCT-116 cells assessed as drug level in kidney at 5 mg/kg, iv measured up to 24 hrs by LC-MS/MS analysis; format: ADME, organism-based; details: in vivo; in short: as §5
[20] = Drug uptake in BALB/c nude mouse xenografted with human HCT-116 cells assessed as drug level in tumour at 5 mg/kg, iv measured up to 24 hrs by LC-MS/MS analysis; format: ADME, organism-based, Neoplasm; details: in vivo; in short: as §5

CC[C@H](C)[C@H](NC(=O)CNC(=O)[C@H](CCC(N)=O)NC(=O)[C@@H]1CCCN1C(=O)CNC(C)=O)C(=O)N[C@@H](C)C(=O)N[C@@H](CCSC)C(=O)N[C@@H](CCC(N)=O)C(=O)N[C@@H](CC(C)C)C(=O)Nc1ccc(COC(=O)O[C@@H](C(=O)O[C@H]2C[C@@]3(O)[C@@H](OC(=O)c4ccccc4)[C@@H]4[C@]5(OC(C)=O)CO[C@@H]5C[C@H](O)[C@@]4(C)C(=O)[C@H](O)C(=C2C)C3(C)C)[C@@H](NC(=O)OC(C)(C)C)c2ccccc2)cc1 (Ac-GPQGIAMQL-X1) gave an Activity [1] of 8.5%, an IC50 (SW-620) of 30 nM and an IC50 (HCT-116 [2]) of 9.1 nM. For the same compound, the IC50 (CCD-18Co) was greater than 200000 nM, the half-life at 50 ug/ml [3] was greater than 72 h and the half-life at 50 ug/ml [4] was 24.2 h. For the same compound, the inhibition in vivo at 23.4 mg/kg (HCT-116 [5]) was 56.1%, the inhibition in vivo at 5.85 mg/kg (HCT-116 [6]) was 28.8% and the Activity [7] was “Non-Toxic”. The Activity [8] was “Non-Toxic”, the Activity [9] was “Non-Toxic” and the LD50 at 336 h [10] was 245 mg/kg. The Vd [11] was 10.4 L/kg, the MRT [12] was 9.04 h and the Vz [13] was 206.32 L/kg. For the same compound, the “CL(app)” value [14] was 316.3 mL/min/kg, the Drug uptake [15] was “Active” and the Drug uptake [16] was “Active”. The Drug uptake [17] was “Active”, the Drug uptake [18] was “Active” and the Drug uptake [19] was “Active”. For the same compound, the Drug uptake [20] was “Active”.
